Here are results for two compounds from ChEMBL document CHEMBL4680128, “Synthesis of a novel and potent small-molecule antagonist of PAC1 receptor for the treatment of neuropathic pain” (Eur J Med Chem, 2020).

Data set [1] deals with T1, Pituitary adenylate cyclase-activating polypeptide type I receptor (Homo sapiens, UniProt P41586). The data set is described as follows: Antagonist activity at PAC1 receptor (unknown origin) expressed in CHO cells assessed as inhibition of PACAP-induced inhibition of CREB phosphorylation preincubated for 30 mins followed by PACAP stimulation and measured after 30 mins by Western blot analysis. In kind it is cell-based. Conditions: for inhibition: filed as antagonist, time 60.0 min. Put shortly:
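PAC1/CHO cells seeded at 1×10^5 cells/well and grown 48 h, then pretreated 30 min with agent over 10 pM to 10 nM (vehicle 0.1% DMSO). Stimulated with PACAP 1 nM for 30 min. Western blot of 20 µg lysate for phospho-CREB (Ser133) and total CREB, with pCREB normalised to total CREB. IC50 taken from the dose series. n = 3-5.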

The species named for data set [2] is Mus musculus. In words: Antiallodynic activity in PACAP-induced mechanical allodynia ddy mouse model assessed as increase in ipsilateral paw withdrawal threshold at 100 pmol, it. The format is functional, organism-based. In outline:
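Male ddY mice, 6 weeks old at start. Agent 100 pmol co-injected i.t. with PACAP 100 pmol in 5 µl by lumbar (L5/L6) puncture; diluted in PBS or ACSF. Hind-paw 50% withdrawal threshold measured with von Frey hairs by the up-down method. n = 6, compared with vehicle.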

Data set [3] deals with Mus musculus. In words: Antiallodynic activity in ddy mouse model of spinal nerve ligation-induced neuropathic pain assessed as […] at 100 pmol, it administered as single dose measured up to 24 hrs. The format is functional, organism-based. Conditions: time hrs <=24.
A short description of data set [4]: Effect on nociception on contralateral paw in ddy mouse model of spinal nerve ligation-induced neuropathic pain at 100 pmol, it administered as single dose measured up to 24 hrs. The conditions noted are these: in vivo, icv_or_intrathecal. In kind it is ADME.
Data set [5] in a line: Effect on nociception on contralateral paw in ddy mouse model of spinal nerve ligation-induced neuropathic pain at 30 mg/kg, po administered as single dose measured up to 24 hrs. The format is ADME, organism-based. Conditions: in vivo. Put shortly:
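Spinal nerve ligation performed in male ddY mice. On day 14 after SNL, a single oral dose of 30 mg/kg given. Ipsilateral and contralateral hind-paw 50% gram thresholds measured by von Frey up-down method at serial times after dosing. n = 6 per group, compared with vehicle.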

Data set [6] concerns the target T1, Pituitary adenylate cyclase-activating polypeptide type I receptor. The data set is described as follows: Antagonist activity at PAC1 receptor (unknown origin) expressed in CHO cells assessed as inhibition of PACAP-induced inhibition of CREB phosphorylation at 1 nM preincubated for 30 mins followed by PACAP stimulation and measured after 30 mins by Western blot analysis relative to control; values are per cent of control. Conditions: time 60.0 min.
Target sequence in this assay (P41586 21-468 limits assumed): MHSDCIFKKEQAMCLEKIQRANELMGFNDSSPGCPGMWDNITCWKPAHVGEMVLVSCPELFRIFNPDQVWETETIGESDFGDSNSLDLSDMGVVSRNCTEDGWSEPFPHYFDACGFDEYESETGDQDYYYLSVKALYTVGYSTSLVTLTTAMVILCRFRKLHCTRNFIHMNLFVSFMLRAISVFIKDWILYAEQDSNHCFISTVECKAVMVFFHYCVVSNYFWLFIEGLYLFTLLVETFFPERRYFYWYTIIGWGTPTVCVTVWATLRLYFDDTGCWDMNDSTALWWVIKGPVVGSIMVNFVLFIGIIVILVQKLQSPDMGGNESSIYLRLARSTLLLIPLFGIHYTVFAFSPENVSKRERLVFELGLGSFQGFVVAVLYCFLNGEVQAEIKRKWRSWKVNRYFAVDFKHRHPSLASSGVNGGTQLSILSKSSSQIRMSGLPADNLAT

The structures appear in SMILES notation. Calls of active or inactive are those of the source.

`O=C(NCCc1c[nH]cn1)C1CC(=O)N(c2n[nH]c3c(Cl)cccc23)C1` (centres undefined): the IC50 in data set [1] is under 0.01 nM. In data set [1], the inhibition result is “Dose-dependent effect”. Moreover, the outcome in the data set filed under Mus musculus [2] and in the data set on Mus musculus [3] was Active. For the same compound, the Activity result in data set [4] and in data set [5] was “Non-Toxic” throughout. Also, the residual activity in data set [6] is 11.9%.
Take `O=C(NCCc1c[nH]cn1)C1CC(=O)N(c2n[nH]c3ccccc23)C1` (centres undefined): in data set [1], the IC50 was determined as 0.182 nM. For the same compound, the inhibition entry in data set [1] is “Dose-dependent effect”. Further, the result in the data set listed under Mus musculus [2] and in the data set with Mus musculus [3] was Active. Moreover, the Activity result in data set [4] and in data set [5] was “Non-Toxic” throughout. Moreover, in data set [6], the residual activity turned out to be 30.6%.
